# Columns and labels:
# [1] = target: T1, Cytochrome P450 11B2, mitochondrial (Homo sapiens, UniProt P19099); assay: Inhibition of human CYP11B2 expressed in hamster V79MZh cells using [1,2-3H]-11-deoxycorticosterone as substrate; type: cell-based
# T1 sequence (P19099 whole entry): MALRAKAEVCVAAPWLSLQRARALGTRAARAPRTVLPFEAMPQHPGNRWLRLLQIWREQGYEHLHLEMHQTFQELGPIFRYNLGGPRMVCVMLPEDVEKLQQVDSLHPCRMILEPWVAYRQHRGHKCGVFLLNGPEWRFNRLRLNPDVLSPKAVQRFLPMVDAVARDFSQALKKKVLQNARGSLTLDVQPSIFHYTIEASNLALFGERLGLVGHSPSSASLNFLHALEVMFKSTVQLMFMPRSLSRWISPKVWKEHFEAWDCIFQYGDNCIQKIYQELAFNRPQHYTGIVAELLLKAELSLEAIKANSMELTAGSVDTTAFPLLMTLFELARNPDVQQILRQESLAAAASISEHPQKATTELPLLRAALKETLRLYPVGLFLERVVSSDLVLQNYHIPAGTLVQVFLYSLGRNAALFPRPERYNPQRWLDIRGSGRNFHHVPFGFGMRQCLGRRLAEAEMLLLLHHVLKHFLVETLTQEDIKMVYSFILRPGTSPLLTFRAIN
# In short: (§1)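 V79MZh hamster fibroblasts expressing human CYP11B1 or CYP11B2 were incubated with [1,2-3H]-11-deoxycorticosterone (100 nM) plus inhibitor at a range of concentrations. The selectivity factor is IC50(CYP11B2)/IC50(CYP11B1).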
# [2] = target: T2, Cytochrome P450 11B1, mitochondrial (Homo sapiens, UniProt P15538); assay: Inhibition of human CYP11B1 expressed in hamster V79MZh cells using [1,2-3H]-11-deoxycorticosterone as substrate; type: cell-based; in short: as §1
# T2 sequence (P15538 whole entry): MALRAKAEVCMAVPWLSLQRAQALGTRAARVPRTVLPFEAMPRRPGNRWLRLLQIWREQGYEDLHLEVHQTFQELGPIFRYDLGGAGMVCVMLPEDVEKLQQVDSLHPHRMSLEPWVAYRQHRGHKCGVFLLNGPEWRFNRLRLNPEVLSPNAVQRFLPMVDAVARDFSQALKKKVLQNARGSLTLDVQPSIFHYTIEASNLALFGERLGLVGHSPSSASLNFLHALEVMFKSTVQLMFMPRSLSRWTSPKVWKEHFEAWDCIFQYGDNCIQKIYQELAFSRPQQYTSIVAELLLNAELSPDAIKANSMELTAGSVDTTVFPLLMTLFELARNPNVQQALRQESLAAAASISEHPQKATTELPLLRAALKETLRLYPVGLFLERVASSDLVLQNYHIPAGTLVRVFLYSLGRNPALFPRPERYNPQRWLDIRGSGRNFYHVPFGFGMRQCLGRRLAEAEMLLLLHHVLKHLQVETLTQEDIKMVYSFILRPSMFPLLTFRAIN
# [3] = species on record: Homo sapiens; assay: Selectivity factor, ratio of IC50 for human CYP11B2 to IC50 for human CYP11B1
# In short: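 V79MZh hamster fibroblasts expressing human CYP11B1 or CYP11B2 were incubated with [1,2-3H]-11-deoxycorticosterone (100 nM) plus inhibitor at a range of concentrations. […] The selectivity factor is IC50(CYP11B2)/IC50(CYP11B1).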
# [4] = target: T3, CYP17 (Homo sapiens, UniProt P05093); assay: Inhibition of human CYP17 expressed in Escherichia coli co-expressing rat NADPH-P450 reductase using progesterone as substrate at 2 uM relative to control; conditions: probe progesterone
# T3 sequence (P05093 whole entry): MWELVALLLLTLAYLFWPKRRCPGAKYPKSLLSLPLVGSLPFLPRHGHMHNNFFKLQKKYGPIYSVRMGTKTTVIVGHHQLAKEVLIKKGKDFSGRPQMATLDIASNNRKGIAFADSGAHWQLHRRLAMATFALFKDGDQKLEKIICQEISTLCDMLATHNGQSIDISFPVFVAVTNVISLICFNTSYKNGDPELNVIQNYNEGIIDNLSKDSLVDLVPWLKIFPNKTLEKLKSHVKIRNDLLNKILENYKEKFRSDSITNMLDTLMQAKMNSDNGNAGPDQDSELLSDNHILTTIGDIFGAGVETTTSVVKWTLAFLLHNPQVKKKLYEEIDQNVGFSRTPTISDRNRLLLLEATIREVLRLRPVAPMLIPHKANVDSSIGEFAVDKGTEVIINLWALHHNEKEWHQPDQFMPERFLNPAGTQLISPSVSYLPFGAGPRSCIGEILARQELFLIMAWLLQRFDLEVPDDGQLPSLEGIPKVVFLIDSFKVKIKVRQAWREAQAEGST
# In short: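 Human CYP17 expressed in E. coli, co-expressing rat NADPH-P450 reductase. Progesterone substrate at 25 μM with NADPH cofactor. Test compound at 2 μM. Percent inhibition is the mean of at least three experiments (deviations <25%); values ≤5% are treated as not significant.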
# [5] = target: T4, CYP19 (aromatase) (Homo sapiens, UniProt P11511); assay: Inhibition of microsomal CYP19 in human placenta using [1beta-3H]-androstenedione as substrate at 2 uM by 3H2O method relative to control; conditions: placental microsomes, probe [1beta-3H]-androstenedione
# T4 sequence (P11511 whole entry): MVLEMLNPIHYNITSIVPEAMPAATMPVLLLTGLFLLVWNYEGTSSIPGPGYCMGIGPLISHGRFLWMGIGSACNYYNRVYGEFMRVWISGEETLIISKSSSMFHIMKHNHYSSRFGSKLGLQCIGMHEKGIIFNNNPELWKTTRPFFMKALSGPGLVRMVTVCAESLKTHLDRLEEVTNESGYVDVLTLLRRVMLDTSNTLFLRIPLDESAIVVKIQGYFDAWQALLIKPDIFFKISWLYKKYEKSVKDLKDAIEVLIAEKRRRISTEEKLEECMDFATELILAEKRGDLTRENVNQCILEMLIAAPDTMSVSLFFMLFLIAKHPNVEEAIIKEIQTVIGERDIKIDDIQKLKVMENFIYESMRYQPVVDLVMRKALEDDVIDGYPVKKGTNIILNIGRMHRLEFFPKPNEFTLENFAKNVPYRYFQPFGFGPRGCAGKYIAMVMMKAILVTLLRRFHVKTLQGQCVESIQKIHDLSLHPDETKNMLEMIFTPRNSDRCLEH
# In short: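 Human placental microsomes as the CYP19 source, with [1β-3H]androstenedione at 500 nM. Activity read by 3H2O release. Compound at 2 μM. Percent inhibition is the mean of at least three experiments (deviations <25%); values ≤5% are not significant.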
# [6] = Cytotoxicity against HEK293 cells after 24 hrs; type: cell-based; conditions: human, read-out: LC50
# In short: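 HEK 293 cells seeded at 2 × 10⁵ cells per well; compounds added 24 h after seeding at 1% final DMSO. Living cell mass determined after 24 h incubation; LC₅₀ calculated. Doxorubicin positive control, rifampicin negative control. Mean of more than three repeats.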
SMILES,IC50 [1] [nM],IC50 [2] [nM],Ratio IC50 [3],inhibition at 2 µM [4] [%],inhibition at 2 µM [5] [%],CC50 at 24 h [6] [nM]
CCC(c1ccc(-c2ccccc2)nc1)n1ccnc1 (configuration not stated),92,28,3.4,–,–,–
c1ccc(-c2cnc(Cn3ccnc3)cn2)cc1,1020,610,1.7,–,–,–
CC(c1ccc(-c2cccc3ccccc23)nc1)n1ccnc1 (configuration not stated),273,60,4.6,–,–,–
CC(c1ccc(-c2ccccc2)nc1)n1ccnc1 (configuration not stated),200,33,6.1,13,1,–
Cc1ccncc1Cc1ccc(-c2ccccc2)nc1,19,8,2.4,–,–,–
CC(C)(C(=O)c1cccnc1)c1cccnc1 [METYRAPONE],–,–,–,3,–,–
c1ccc(-c2ccc(C(c3ccco3)n3ccnc3)cn2)cc1 (configuration not stated),74,69,1.1,–,–,–
NC(=O)c1cncc(Cc2ccc(-c3ccccc3)nc2)c1,2920,427,6.9,–,–,–
c1ccc(-c2cncc(Cc3ccc(-c4ccccc4)nc3)c2)cc1,0.5,1.3,0.4,–,–,–
COc1cccc2c1C(=O)c1c(O)c3c(c(O)c1C2=O)C[C@@](O)(C(=O)CO)C[C@@H]3O[C@H]1C[C@H](N)[C@H](O)[C@H](C)O1 [DOXORUBICIN],–,–,–,–,–,4300
c1ccc(-c2ccc(Cn3ccnc3)cn2)cc1,1420,107,13.3,–,–,–
c1cn(C(c2ccc(-c3ccsc3)nc2)C2CC2)cn1 (configuration not stated),31,11,2.8,–,–,–
Oc1cncc(Cc2ccc(-c3ccccc3)nc2)c1,836,51,16.4,–,–,–
c1ccc(-c2ccc(Cc3cccnc3)cn2)cc1,322,32,10.1,4,0,–
c1ccc(-c2ccc(Cc3cncnc3)cn2)cc1,3110,240,12.9,–,–,–
c1ccc(-c2ccc(Nc3cccnc3)cn2)cc1,> 5000,> 5000,–,–,–,–

SMILES,IC50 [1] [nM],IC50 [2] [nM],Ratio IC50 [3],inhibition at 2 µM [4] [%],inhibition at 2 µM [5] [%],CC50 at 24 h [6] [nM]
Fc1cncc(Cc2ccc(-c3ccccc3)nc2)c1,419,125,3.4,–,–,–
c1ccc(-c2ncc(Cn3ccnc3)c3ccccc23)cc1,302,87,3.5,–,–,–
c1ccc(-c2ncc(Cn3ccnc3)cn2)cc1,> 5000,1120,> 5,–,–,–
c1ccc(-c2ccc(Cc3ccncc3)cn2)cc1,621,98,6.4,–,–,–
c1ccc(-c2ccc(Cn3ccnc3)nn2)cc1,4540,1710,2.7,–,–,–
c1ccc(-c2ccc(C(C3CC3)n3ccnc3)cn2)cc1 (configuration not stated),25,21,1.2,–,–,–
c1cn(Cc2ccc(-c3ccsc3)nc2)cn1,1020,181,5.6,–,–,–
COc1cncc(Cc2ccc(-c3ccccc3)nc2)c1,25,5,5.1,–,–,–
c1ccc2c(-c3ccc(Cn4ccnc4)cn3)cccc2c1,656,68,9.7,–,–,–
c1ccc(-c2ccc(C(c3ccccc3)n3ccnc3)cn2)cc1 (configuration not stated),110,124,0.9,–,–,–
CC(c1ccc(-c2ccsc2)nc1)n1ccnc1 (configuration not stated),151,21,9.1,–,–,–
CO[C@H]1/C=C/O[C@@]2(C)Oc3c(C)c(O)c4c(O)c(c(/C=N/N5CCN(C)CC5)c(O)c4c3C2=O)NC(=O)/C(C)=C\C=C\[C@H](C)[C@H](O)[C@@H](C)[C@@H](O)[C@@H](C)[C@H](OC(C)=O)[C@@H]1C [RIFAMPIN],–,–,–,–,–,> 100000
c1ccc(-c2ccc(Cc3cncc4ccccc34)cn2)cc1,23,6,4.2,–,–,–
c1ccc(-c2ccc(Oc3cccnc3)cn2)cc1,1880,1020,1.9,–,–,–
CC(C)C(c1ccc(-c2ccccc2)nc1)n1ccnc1 (configuration not stated),28,–,2.4,–,–,–
c1ccc2c(-c3ccc(C(C4CC4)n4ccnc4)cn3)cccc2c1 (configuration not stated),220,151,1.5,–,–,–

# — ChEMBL document CHEMBL2417547 (J Med Chem, 2013)
